Compounds with a hit are over-represented: about 2.2% of the library has one in this group of screens.
TbHK1 inh: T. brucei hexokinase 1 inhibition; recombinant TbHK1, G6PDH-coupled NADH A340; inhibition, % at 10 µM; 220,000 tested, 0.11% active; AID 1430;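 active = inhibition of 50% or more in the single-dose primary screen; inactive = inhibition below 50%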
Runt-SMMHC FRET: blocks binding of human RUNX1 Runt domain to CBFb-SMMHC. inhibition, % at 20 µM. 220,000 tested, 0.74% active. AID 1434. Cerulean-Runt/Venus-CBFb-SMMHC FRET ratio 530/480, 1 h;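 active = mean inhibition across duplicate retests at 20 µM reaching about 50%, limit read from the data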;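 note: 0% = DMSO wells and 100% = wells with excess untagged CBFb-SMMHC; inhibitors lower the FRET ratio by blocking Runt binding to CBFb-SMMHC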
Hck Nef HTS: inhibitors of human Hck kinase activated by Nef; Recombinant Hck-YEEI plus Nef, Z-Lyte FRET kinase assay; inhibition, % at 20 µM; 220,000 tested, 0.68% active;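 active = Hck-Nef kinase inhibition above about 50%, limit read from the data; inactive = inhibition below that limit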;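 note: 0% = DMSO with Hck plus Nef and 100% = Hck alone without Nef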
Target sequence (P08631 whole entry, looked up): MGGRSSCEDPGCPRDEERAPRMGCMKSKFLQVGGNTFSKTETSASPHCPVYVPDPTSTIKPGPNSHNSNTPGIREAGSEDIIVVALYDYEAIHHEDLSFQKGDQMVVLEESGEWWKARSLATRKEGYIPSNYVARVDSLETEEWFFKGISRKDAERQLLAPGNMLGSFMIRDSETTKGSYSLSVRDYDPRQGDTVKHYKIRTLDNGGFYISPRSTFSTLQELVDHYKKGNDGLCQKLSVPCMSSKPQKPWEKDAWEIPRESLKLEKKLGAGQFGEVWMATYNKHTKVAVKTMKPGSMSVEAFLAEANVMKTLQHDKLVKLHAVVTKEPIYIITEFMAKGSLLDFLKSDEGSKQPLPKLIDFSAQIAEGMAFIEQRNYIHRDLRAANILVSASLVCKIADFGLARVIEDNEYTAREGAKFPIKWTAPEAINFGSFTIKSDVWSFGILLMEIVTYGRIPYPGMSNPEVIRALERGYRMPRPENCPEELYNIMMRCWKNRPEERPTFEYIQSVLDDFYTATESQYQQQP
RanGTP-Imp inh: disruptors of Ran-importin-beta complex formation – biochemical, FRET, CFP-Ran, YFP-importin-beta, homogeneous, primary screen; AID 2216; inhibition, % (no concentration beside the values); cell-free CFP-Ran/YFP-importin-beta FRET ratio; 300,000 tested, 1.1% active;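 active = more than half of the replicate wells show a fall in the fluorescence ratio signal beyond about 16%, limit read from the data, passing the limit was not always enough; inconclusive = exactly half of the replicate wells pass the set limit; inactive = fewer than half of replicates pass the limit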;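 note: 0% = DMSO wells and 100% = Ran loaded with GDP instead of GTP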
14-3-3 Bad inh: disrupts binding of bovine 14-3-3 zeta to phospho-Bad peptide; P63103; TR-FRET 14-3-3zeta/Dy647-pBad peptide displacement, 1 h; inhibition, % at 21.7 µM; 220,000 tested, 0.71% active; AID 781;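 active = inhibition above about 70%, limit read from the data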;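 note: 0% = full 14-3-3 plus peptide FRET controls and 100% = background without 14-3-3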
Runt-CBFb FRET: blocks binding of human RUNX1 Runt domain to CBFb; Q01196+Q13951; Cerulean-Runt/Venus-CBFb FRET ratio 530/480, 1 h; inhibition, % at 20 µM; 220,000 tested, 0.46% active;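 active = inhibition over about 50% at 20 µM in the single-dose screen, limit read from the data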;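 note: 0% = DMSO wells and 100% = excess unlabeled CBFb competitor control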
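Buffer or medium: Tris pH 7.5 buffer with BSA. Assay system: Cerulean-labeled Runt domain protein. Amount: each fluorescent fusion protein 100 nM. Read-out basis: loss of energy transfer signal. Incubation: 1 h compound exposure, room temperature. Probe or stimulus: Venus-CBFb binding partner, 100 nM. Detection: FRET, excitation 422 nm, emission at 530 and 480 nm.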
Hck Nef conf: Hck-Nef kinase inhibition, confirmation; Recombinant Hck-YEEI:Nef, Z-Lyte FRET kinase assay; shares compounds with Hck Nef HTS; AID 463188; 1,300 tested, 28% active; calls only at 10 µM;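 active = average inhibition of at least 50%, with Z-scores no higher than 3 in both the phospho-tyrosine peptide and fluorescence counterscreens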
* = called active by the depositor; i = inactive; ? = inconclusive; · = no result shown; + = active, no number.

SMILES	TbHK1 inh	Runt-SMMHC FRET	Hck Nef HTS	RanGTP-Imp inh	14-3-3 Bad inh	Runt-CBFb FRET	Hck Nef conf
CCN1CCN(S(=O)(=O)c2ccc(C(=O)Nc3sc4c(c3C(N)=O)CCN(CC)C4)cc2)CC1	·	·	·	58*	·	·	·
Cc1cccc(Nc2sc(C(=O)c3cc4cc(Cl)ccc4o3)c(N)c2C#N)c1	2	-114	56*	2	67	-12	i
O=C(CC1S/C(=N/N=C/c2c[nH]c3ccccc23)NC1=O)Nc1ccccc1 (stereo not given)	-10	-3	1	-2	-8	-1	·
CCN1C(=O)/C(=C\c2ccc(-c3cccc(C(=O)OC)c3)o2)SC1=Nc1ccc(C(=O)O)cc1	·	·	·	-9	·	·	·
COc1cc(/C=C/c2sc3ccccc3[n+]2CCCS(=O)(=O)[O-])ccc1O	-7	-233	65*	-120	-27	-95	i
Cc1cccc(C(=O)Nc2cccc(C(=O)Nc3cc(C)ccn3)c2)c1	·	·	·	-1	·	·	·
O=C(c1ccc2ccccc2n1)N1CCN(c2ccccc2O)CC1	-5	-6	1	2	-11	1	·
O=C(/C=C/c1cn(-c2ccccc2)nc1-c1cccnc1)N1CCCC1	-7	-1	21	-7	-6	0	·
COc1cc(NS(=O)(=O)c2ccc(NC(=S)NC(=O)/C=C/c3ccco3)cc2)ncn1	-11	8	91*	0	2	15	+
N#Cc1c(N)n(C2CCCCC2)c2nc3ccccc3nc12	-3	58*	12	43*	·	78*	·
Cn1c(=O)c2c(nc(N3CCCCC3)n2CC(O)COc2ccccc2)n(C)c1=O (stereo not given)	·	·	·	-3	·	·	·
Nc1c(C(=O)NCCc2ccccc2)sc2nc(N3CCOCC3)c3c(c12)CCCC3	-7	30	11	-1	-13	34	·
COc1ccc(-c2csc(NC(=O)c3ccccc3NS(=O)(=O)c3ccc(F)c(F)c3)n2)cc1	-8	-6	80*	2	2	-4	+
COc1ccccc1NC1=NCC(=O)N1Cc1ccccc1	-10	0	-1	2	28	2	·
CSc1sc(-c2ccnc(SCCS(C)(=O)=O)n2)c(-c2ccccc2)c1C#N	-15	34	72*	-1	-13	2	i
CCc1ccc[n+](-c2nc3ccccc3nc2C(=C=[N-])C#N)c1	-9	5	30	31*	7	-17	·
COCCN1C=C(C(=O)OC)C(c2ccccc2C(F)(F)F)C(C(=O)OC)=C1	-8	82*	65*	56*	1	122*	·
COc1ccc(-c2oc3ncnc(NCCN4CCOCC4)c3c2-c2ccc(OC)cc2)cc1	-23	-2	66*	?	·	-3	+
COc1cc(CN2CCC(C(=O)N3CCN(c4ccccc4F)CC3)CC2)cc(OC)c1O	10	-1	2	3	54	-1	·
CCN1CCc2c(sc(NC(=O)c3ccc(S(=O)(=O)N(C)c4ccccc4)cc3)c2C(=O)NC)C1	·	·	·	10	·	·	·
Cc1ccc2occ(C3N[C@H](C(=O)O)CS3)c(=O)c2c1 (stereo not given in full)	-1	2	73*	3	16	2	i
Cc1onc(-c2ccccc2)c1C(=O)OCC(=O)NC(=O)c1ccccc1	·	·	·	-3	·	·	·
Cc1ccc(CN2C(=O)N/C(=C\c3cccn3-c3cccc(C(=O)O)c3)C2=O)cc1	-7	10	38	1	16	18	·
COc1ccc(CNc2nc3ccccc3s2)cc1OC	·	·	·	6	·	·	·
COc1ccc(/C=C2\Oc3cc(OCC(=O)N4CC(O)C[C@H]4C(=O)O)ccc3C2=O)cc1OC (stereo not given in full)	·	·	·	-67	·	·	·
COc1ccc(NC(=O)C2CCCN(C(=O)Nc3ccc(F)cc3)C2)cc1 (stereo not given)	·	·	·	-1	·	·	·
O=c1c2c3c(sc2[nH]c(=S)n1Cc1ccco1)CCC3	-5	-2	81*	2	21	17	i
Cc1c(Nc2ncccc2C(=O)O)cccc1C(F)(F)F	·	·	·	-2	·	·	·

Screens as filed in PubChem.
